Source: ChEMBL document CHEMBL1151815, “Amides and benzenoids from Zanthoxylum ailanthoides with inhibitory activity on superoxide generation and elastase release by neutrophils” (J Nat Prod, 2009)
In brackets after ≈: the same amount, converted by molar mass.

Experiments:
Conditions in all cases: Neutrophil
[1] = Antiinflammatory activity against human neutrophils assessed as inhibition of fMLP/CB-induced superoxide anion generation; format: functional, cell-based
Summary of the method: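 Neutrophils (6 × 10^5/mL, dextran/Ficoll-isolated from healthy adults) with 0.5 mg/mL ferricytochrome c and 1 mM Ca2+, 2 min at 37 °C, compound or DMSO 5 min, cytochalasin B (1 µg/mL) 3 min, then fMLP 100 nM 10 min. SOD-inhibitable (100 U/mL) cytochrome c reduction at 550 nm, extinction coefficient 21.1/mM/10 mm; n = 4, mean ± SEM.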

[2] = Antiinflammatory activity against human neutrophils assessed as inhibition of fMLP/CB-induced elastase release at 10 ug/ml; format: functional
Summary of the method: (§1)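 Human neutrophils from healthy adult volunteers' venous blood, isolated by dextran sedimentation, Ficoll Hypaque gradient and hypotonic erythrocyte lysis, held in Ca2+-free HBSS pH 7.4 at 4 °C. Cells (6 × 10^5/mL) with MeO-Suc-Ala-Ala-Pro-Val-p-nitroanilide (100 µM) equilibrated 2 min at 37 °C, compound 5 min, then fMLP (100 nM)/cytochalasin B (0.5 µg/mL). A405 monitored continuously; n = 4, mean ± SEM.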

[3] = Antiinflammatory activity against human neutrophils assessed as inhibition of fMLP/CB-induced elastase release; format: functional, cell-based; summary of the method: as §1

Row | SMILES | IC50 [1] | IC50 [3] | inhibition at 10 µg/mL [2]
1 | COc1cc2ccc(=O)oc2cc1OC [SCOPARONE] | 8.25 mg/L (≈ 40 µM) |  | 43.1%
2 | c1ccc2c(c1)[I+]c1ccccc1-2 [DIPHENYLENEIODONIUM] | 0.54 mg/L |  | 
3 | CC1(C)C=Cc2cc3ccc(=O)oc3cc2O1 [XANTHYLETIN] | 4.1 mg/L (≈ 18 µM) | 5.53 mg/L (≈ 24.2 µM) | 
4 | c1cc2c(cc1[C@H]1OC[C@H]3[C@@H]1CO[C@@H]3c1ccc3c(c1)OCO3)OCO2 [SESAMIN] | 4.3 mg/L (≈ 12.1 µM) | 1.38 mg/L (≈ 3.89 µM) | 
5 | COc1ccc(CCN(C)C(=O)c2ccccc2)cc1 | 8.49 mg/L (≈ 31.5 µM) | 7.48 mg/L (≈ 27.8 µM) | 
6 | O=S(=O)(F)Cc1ccccc1 [PHENYLMETHYLSULFONYLFLUORIDE] |  | 35.2 mg/L (≈ 202 µM) | 
7 | CC(=O)/C=C/C=C/C(=O)NCC(C)C | 4.2 mg/L (≈ 21.5 µM) | 6.2 mg/L (≈ 31.8 µM) | 
8 | COc1ccc(CCN(C)C(=O)/C=C/c2ccc(O)cc2)cc1 [AILANTHAMIDE] | 3.71 mg/L (≈ 11.9 µM) | 4.23 mg/L (≈ 13.6 µM) | 

Now from value to compound, other results behind:

Row | IC50 [1] | IC50 [3] | SMILES | inhibition at 10 µg/mL [2]
9 | 1.29 mg/L (≈ 4.04 µM) | 1.94 mg/L (≈ 6.08 µM) | COc1c(O)ccc2c1cnc1c3cc4c(cc3ccc21)OCO4 [DECARINE] | 
10 | 5.34 mg/L (≈ 16.8 µM) | 6.15 mg/L (≈ 19.3 µM) | COc1cc(C(=O)C(CO)c2ccc(O)c(OC)c2)ccc1O (configuration not stated) [EVOFOLIN B] | 
11 | 0.6 mg/L (≈ 1.69 µM) |  | O=C1OC[C@H](Cc2ccc3c(c2)OCO3)[C@H]1Cc1ccc2c(c1)OCO2 [HINOKININ] | 24.7%
12 | 7.17 mg/L (≈ 31.3 µM) |  | COc1c2ccoc2nc2c(OC)cccc12 [GAMMA-FAGARINE] | 19.1%
